Legend:
[1] = tested on: poly-ubiquitinated proteins in HeLa cervical cancer cells; experiment: Immunoblot analysis of poly-ubiquitinated proteins in HeLa cells; type: cell-based, human; conditions: eight hours treatment
Outline: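 HeLa cells were grown in DMEM with 10% FBS, penicillin and streptomycin at 5% CO2, then treated for 8 h with or without test compound at several concentrations. Bortezomib served as the positive control. Poly-ubiquitinated proteins were detected by immunoblot, with β-actin as the loading control.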

HeLa cells = experiment: Washout experiment, residual cell viability; type: cell-based, human; conditions: HeLa cells briefly treated
Outline: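 HeLa cells grown in DMEM with 10% FBS, penicillin/streptomycin, 5% CO2. Cells were briefly exposed to the test compound or bortezomib (reversible-inhibitor reference), then washed out; non-washout cultures served as comparison. Viability was read by XTT: seeded at 1,000 cells/well, 4 h with XTT labeling mixture, absorbance at 450 nm. Run in triplicate, mean ± SE.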

[2] = tested on: chymotrypsin-like (CT-like) activity of proteasomes isolated from LCLs; experiment: Proteasome chymotrypsin-like activity, fluorogenic substrate Suc-LLVY-AMC; type: biochemical; conditions: 10 µM compound
Outline: (§1)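 Proteasomes came from lymphoblastoid cells lysed by glass-bead vortexing in Tris pH 7.5, MgCl2, DTT, ATP and sucrose buffer. They were semipurified by centrifugation and 100,000g ultracentrifugation. Preparations were pretreated with test compound for 30 min at 37°C, then assayed 45 min at 37°C with Suc-LLVY-AMC (CT-like), Boc-LRR-AMC (T-like) or Ac-YVAD-AMC (PGPH/caspase-like). Reactions were SDS-quenched and read at ex 380/em 440 nm. Results are % inhibition versus untreated; IC50 is the mean of three determinations.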

[3] = tested on: trypsin-like (T-like) activity of proteasomes isolated from LCLs; experiment: Proteasome trypsin-like activity, fluorogenic substrate Boc-LRR-AMC; type: biochemical; conditions: 10 µM compound
Outline: as §1

[4] = tested on: peptidylglutamyl peptide hydrolyzing-like (PGPH-like) activity of proteasomes isolated from LCLs; experiment: Proteasome PGPH-like activity, fluorogenic substrate Ac-YVAD-AMC; type: biochemical; conditions: for inhibition of PGPH-like activity of 20S proteasome: 10 µM compound; for IC50: read-out: Isolated enzyme IC50(µM) PGPH-like, proteasomes isolated from LCLs, average of three independent determinations
Outline: as §1

Cathepsin D = Cathepsin D (Homo sapiens, UniProt P07339); experiment: Residual Cathepsin D activity in HeLa cells; type: cell-based; conditions: concentrations up to 50 µM
Cathepsin D, sequence (P07339 65-412): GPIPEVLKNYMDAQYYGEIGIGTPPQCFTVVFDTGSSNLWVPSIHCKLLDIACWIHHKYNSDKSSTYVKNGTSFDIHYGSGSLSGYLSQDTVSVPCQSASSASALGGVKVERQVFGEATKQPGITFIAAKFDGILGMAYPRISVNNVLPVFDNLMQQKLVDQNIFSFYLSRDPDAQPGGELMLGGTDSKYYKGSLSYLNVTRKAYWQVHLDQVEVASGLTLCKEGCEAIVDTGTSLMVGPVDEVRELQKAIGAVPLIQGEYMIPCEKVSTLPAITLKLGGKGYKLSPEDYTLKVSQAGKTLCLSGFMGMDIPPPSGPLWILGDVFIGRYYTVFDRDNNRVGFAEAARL

Calpain = experiment: Residual Calpain activity in HeLa cells; type: cell-based, human; conditions: concentrations up to 50 µM
[5] = tested on: SiHa cervical cancer cells (HPV16+); experiment: XTT cell viability assay, SiHa; type: cell-based, human; conditions: 48 hours
[6] = tested on: ME180 cervical cancer cells (HPV58+); experiment: XTT cell viability assay, ME180; type: cell-based, human; conditions: 48 hours
[7] = tested on: primary human Keratinocytes; experiment: XTT cell viability assay, primary Keratinocytes; type: cell-based; conditions: 48 hours
[8] = tested on: Ub-FL reporter in HeLa cervical cancer cells; experiment: Ubiquitin-Firefly luciferase; type: cell-based, human; conditions: combination of Bortezomib (5nM) and compound 2 (1µM)
Outline: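 HeLa cells were transfected with either the Ub-FL reporter (four ubiquitin G76V copies fused N-terminal to firefly luciferase) or the CMV-FL control. They were replated 24 h later at 1×10^4 cells/well and left 18 h to attach. Cells then received bortezomib 5 nM, test compound 1 µM, or both for 6 h. Lysate luciferase was read as RLU, given as % of control, from three independent experiments with SE.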

[9] = tested on: HeLa cervical cancer cells; experiment: Combination with Bortezomib, XTT viability, isobologram / combination index; type: cell-based, human
[10] = tested on: HeLa cervical cancer cells; experiment: Cellular morphology by phase contrast microscopy; type: cell-based, human; conditions: combination of Bortezomib (5nM)+compound 2 (1 µM), 48 hours

Row | IC50 [4] [µM] | Structure (SMILES) | levels of poly-ubiquitinated proteins [1] | cell viability after washout compared to non-washout cultures (HeLa cells) | inhibition of chymotrypsin-like (CT-like) activity of 20S proteasome [2] | inhibition of trypsin-like (T-like) activity of 20S proteasome [3] | inhibition of PGPH-like activity of 20S proteasome [4] | further results
1 |  | CC(C)C[C@H](NC(=O)[C@H](Cc1ccccc1)NC(=O)c1cnccn1)B(O)O [Bortezomib, reference compound] | increase | partial recovery in cell viability |  |  |  | 
2 |  | O=C1/C(=C/c2ccc(Cl)c(Cl)c2)CN(C(=O)N[C@@H](Cc2ccccc2)C(=O)O)C/C1=C\c1ccc(Cl)c(Cl)c1 [Compound 2] |  | partial recovery in cell viability | nearly fully abrogated | nearly fully abrogated | nearly fully abrogated | inhibitory capacity toward Cathepsin D activity (Cathepsin D): no inhibitory capacity; inhibitory capacity toward Calpain activity (Calpain): no inhibitory capacity; effect on viability of SiHa [5]: dose-dependent drop; effect on viability of ME180 [6]: dose-dependent drop; effect on viability of primary human Keratinocytes [7]: minimal effects; stabilization of the Ub-FL degron compared to single agents alone [8]: significantly enhance the stabilization; Combination Index (CI) ([9]; Bortezomib 3.95 nmol/L / compound 2 2.5 mM/L): 0.6; Combination Index (CI) ([9]; Bortezomib 6.125 nmol/L / compound 2 1.64 mM/L): 0.6; Combination Index (CI) ([9]; Bortezomib 7.5 nmol/L / compound 2 1.06 mM/L): 0.59; interaction of the combination with Bortezomib by isobologram analysis ([9]; checker board dilution series, XTT): highly synergistic; morphological changes compared to single treatment alone [10]: greater apoptotis-associated morphological changes
3 | > 10 | O=C1/C(=C/c2ccc(Cl)c(Cl)c2)CN(C(=O)N[C@@H](Cc2ccc(O)cc2)C(=O)O)C/C1=C\c1ccc(Cl)c(Cl)c1 [Compound 3] |  |  | partial inhibition | partial inhibition | partial inhibition | 
4 | > 10 | CC(C)C[C@H](NC(=O)N1C/C(=C\c2ccc(Cl)c(Cl)c2)C(=O)/C(=C/c2ccc(Cl)c(Cl)c2)C1)C(=O)O [Compound 4] |  |  | partial inhibition | partial inhibition | partial inhibition | 
5 |  | O=C(O)CC[C@H](NC(=O)N1C/C(=C\c2ccc(Cl)c(Cl)c2)C(=O)/C(=C/c2ccc(Cl)c(Cl)c2)C1)C(=O)O [Compound 5] | no changes |  |  |  |  | 

Reference: article PMC3204583 (Journal of medicinal chemistry, 2010)
